Results on 3 molecules are retold here after article PMC3331960 (Nature chemical biology, 2012).

Experiment [1] deals with TIR1-IAA7 DII (Arabidopsis thaliana, UniProt Q38825+Q570C0, DEL96-243). Kind of experiment: Surface plasmon resonance, TIR1 over immobilized IAA7 DII peptide. Type of experiment: binding. To be noted: for TIR1 association with the DII peptide (SPR): co-injection of TIR1 with auxin, vs no auxin.
Experiment [2] deals with T1, TIR1-IAA7 (Arabidopsis thaliana, UniProt Q38825+Q570C0).
T1 sequence (Q570C0 1-594): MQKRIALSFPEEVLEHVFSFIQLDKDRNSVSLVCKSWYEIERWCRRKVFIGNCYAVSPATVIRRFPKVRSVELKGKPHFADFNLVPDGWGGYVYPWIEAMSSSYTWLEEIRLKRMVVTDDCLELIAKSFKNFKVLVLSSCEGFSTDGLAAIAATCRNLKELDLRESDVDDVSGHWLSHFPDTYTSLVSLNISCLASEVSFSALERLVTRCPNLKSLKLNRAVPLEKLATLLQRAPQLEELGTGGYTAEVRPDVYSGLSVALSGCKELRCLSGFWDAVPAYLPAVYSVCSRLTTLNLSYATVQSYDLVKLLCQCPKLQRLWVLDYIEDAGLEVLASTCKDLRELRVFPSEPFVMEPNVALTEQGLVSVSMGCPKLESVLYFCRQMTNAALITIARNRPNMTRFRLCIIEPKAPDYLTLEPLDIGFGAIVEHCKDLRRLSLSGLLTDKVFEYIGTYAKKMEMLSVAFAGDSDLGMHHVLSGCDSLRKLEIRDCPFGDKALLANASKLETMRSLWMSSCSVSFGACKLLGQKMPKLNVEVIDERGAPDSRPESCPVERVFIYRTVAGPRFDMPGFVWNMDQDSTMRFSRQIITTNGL
T1 sequence (Q39255 1-160 partner): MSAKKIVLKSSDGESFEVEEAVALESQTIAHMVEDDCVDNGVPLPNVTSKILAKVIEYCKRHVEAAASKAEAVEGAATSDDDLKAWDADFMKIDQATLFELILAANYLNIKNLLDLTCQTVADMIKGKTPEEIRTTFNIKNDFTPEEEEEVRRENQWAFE
T1 sequence (Q38825 1-243): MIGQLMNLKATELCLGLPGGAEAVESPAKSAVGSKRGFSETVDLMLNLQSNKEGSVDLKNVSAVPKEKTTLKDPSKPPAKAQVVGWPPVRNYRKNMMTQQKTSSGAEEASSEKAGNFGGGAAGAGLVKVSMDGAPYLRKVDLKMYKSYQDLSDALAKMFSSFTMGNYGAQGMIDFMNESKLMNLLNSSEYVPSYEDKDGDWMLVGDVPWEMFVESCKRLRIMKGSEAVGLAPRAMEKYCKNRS
Nature of the experiment: [3H]-IAA radioligand binding. The note with it: Ki (Mean ± SEM), TIR1-IAA7, cold competitor vs [3H] IAA. Put shortly: (§1)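 ASK1-TIR1 or ASK1-AFB5 (0.44 μg, insect cells) with E. coli GST-IAA7 (1:10 molar), >1 h at 4°C in pH 8.0 Tris binding buffer. KD from [³H]-IAA saturation binding. Ki from competition with cold 1-NAA, 2,4-D or picloram against fixed [³H]-IAA (5–100 nM), fitted to a one-site competition model by nonlinear regression. Filter binding with scintillation read-out; triplicates.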

The target of experiment [3] is AFB5-IAA7 (Arabidopsis thaliana, UniProt Q38825+Q9LTX2). Nature of the experiment: [3H]-IAA radioligand binding. The note with it: Ki (Mean ± SEM), AFB5-IAA7, cold competitor vs [3H] IAA. Put shortly:
as §1

Experiment [4] has as its target AFB5-IAA7 DII (Arabidopsis thaliana, UniProt Q38825+Q9LTX2, DEL96-243). Nature of the experiment: Surface plasmon resonance, AFB5 over immobilized IAA7 DII peptide. In kind it is binding. The note with it: 50 μM picloram.
Experiment [5] deals with T2, TIR1-IAA7 interaction (Arabidopsis thaliana, UniProt Q38825+Q570C0).
T2 sequence (Q570C0 1-594): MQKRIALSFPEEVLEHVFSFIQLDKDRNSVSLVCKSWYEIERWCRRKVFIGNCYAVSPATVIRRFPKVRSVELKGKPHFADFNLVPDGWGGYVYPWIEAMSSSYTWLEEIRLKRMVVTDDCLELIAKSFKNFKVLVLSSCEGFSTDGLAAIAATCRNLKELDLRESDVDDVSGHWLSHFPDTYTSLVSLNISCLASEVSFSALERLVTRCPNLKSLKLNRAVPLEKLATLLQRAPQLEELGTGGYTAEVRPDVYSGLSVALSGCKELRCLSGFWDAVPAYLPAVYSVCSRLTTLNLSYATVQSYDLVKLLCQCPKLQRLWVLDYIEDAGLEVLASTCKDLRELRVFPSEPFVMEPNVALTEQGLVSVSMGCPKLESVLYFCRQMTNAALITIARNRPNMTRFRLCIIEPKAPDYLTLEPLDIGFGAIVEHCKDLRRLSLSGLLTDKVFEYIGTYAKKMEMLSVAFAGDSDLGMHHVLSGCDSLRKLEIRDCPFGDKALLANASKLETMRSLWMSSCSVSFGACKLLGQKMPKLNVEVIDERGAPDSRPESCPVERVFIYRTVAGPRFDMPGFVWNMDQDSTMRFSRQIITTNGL
T2 sequence (Q38825 1-243): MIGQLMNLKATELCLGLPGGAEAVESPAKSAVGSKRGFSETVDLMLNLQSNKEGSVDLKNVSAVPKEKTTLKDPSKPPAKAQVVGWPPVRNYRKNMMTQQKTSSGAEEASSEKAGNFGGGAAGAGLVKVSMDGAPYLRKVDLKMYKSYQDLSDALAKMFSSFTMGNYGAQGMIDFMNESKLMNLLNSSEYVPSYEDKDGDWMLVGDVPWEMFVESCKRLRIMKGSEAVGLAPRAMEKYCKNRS
Kind of experiment: LexA yeast two-hybrid, auxin-induced TIR1-IAA7 interaction. In kind it is cell-based. The note with it: 50 μM auxins in selective media.

Experiment [6] concerns the target T3, TIR1-ASK1 complex (Arabidopsis thaliana, UniProt Q570C0;Q39255).
T3 sequence 1: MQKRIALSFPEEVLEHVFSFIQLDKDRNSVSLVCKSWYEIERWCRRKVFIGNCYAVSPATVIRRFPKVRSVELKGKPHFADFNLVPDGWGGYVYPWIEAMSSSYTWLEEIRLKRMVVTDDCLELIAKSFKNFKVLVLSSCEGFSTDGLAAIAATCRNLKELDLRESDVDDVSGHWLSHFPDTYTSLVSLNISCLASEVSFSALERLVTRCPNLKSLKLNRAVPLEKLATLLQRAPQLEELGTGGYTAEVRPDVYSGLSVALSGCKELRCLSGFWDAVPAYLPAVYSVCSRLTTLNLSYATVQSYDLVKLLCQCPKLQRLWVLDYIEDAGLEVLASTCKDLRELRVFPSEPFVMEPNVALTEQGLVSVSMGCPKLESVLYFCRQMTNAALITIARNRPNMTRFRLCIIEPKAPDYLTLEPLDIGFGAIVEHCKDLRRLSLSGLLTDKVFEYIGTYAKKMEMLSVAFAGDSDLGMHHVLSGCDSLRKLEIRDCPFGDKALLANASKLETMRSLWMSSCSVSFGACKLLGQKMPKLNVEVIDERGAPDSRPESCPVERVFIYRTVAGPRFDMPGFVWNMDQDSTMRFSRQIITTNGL
T3 sequence 2: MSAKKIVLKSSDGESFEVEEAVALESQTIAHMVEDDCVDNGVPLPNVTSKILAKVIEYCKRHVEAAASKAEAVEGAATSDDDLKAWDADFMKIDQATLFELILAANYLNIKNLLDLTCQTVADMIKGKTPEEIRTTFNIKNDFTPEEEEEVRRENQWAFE
Nature of the experiment: SPR. A general note: In SPR one partner is held on a chip, and binding of the other changes the refractive index at the surface.

Several values for one entry are separate records, joined by “and”; a condition that tells them apart may be missing. Identical values can stand only once. Where no end group is shown, it is not given here. The star is where a group is joined. Biotin = O=C1N[C@H]2[C@H](CS[C@H]2CCCCC(=O)*)N1

On to `Nc1c(Cl)c(Cl)nc(C(=O)O)c1Cl` [picloram, 4-amino-3,5,6-trichloro-2-pyridinecarboxylic acid], for which the “dissociation of the TIR1-IAA7 DII complex (SPR)” value in experiment [1] (50 μM ligand concentration) is recorded as “rapid dissociation”. Moreover, in experiment [1], the “TIR1 association with the DII peptide (SPR)” value is “enhanced association with the peptide”. Also, the Ki was 3900 ± 910 nM in experiment [2]; 54.9 nM and 54.7 nM in experiment [3]. In addition, the “assembly of the AFB5-IAA7 complex (SPR)” value in experiment [4] was “promotes rapid assembly”. Also, the “TIR1-IAA7 interaction in yeast (β-galactosidase expression)” value in experiment [5] is “promoted TIR1-IAA7 interaction, but not to the same extent as IAA”.
With `O=C(O)Cc1cccc2ccccc12` [1-NAA, 1-naphthaleneacetic acid], the “TIR1 association with the DII peptide (SPR)” value in experiment [1] is listed as “enhanced association with the peptide”. Further, the “TIR1-IAA7 interaction in yeast (β-galactosidase expression)” value in experiment [5] is given as “promoted TIR1-IAA7 interaction, but not to the same extent as IAA”.

B1: Biotinylated DII IAA7 peptide (SPR) (peptide)
peptide: Biotin-AKAQVVGWPPVRNYRKN
On to B1, for which the binding result in experiment [6] is “binds”.

The term Ki denotes a measure of affinity in units of concentration, obtained from inhibition or displacement. A higher Ki goes with a looser hold on the target.
